One compound from ChEMBL document CHEMBL4118104, “Design, Synthesis, and Evaluation of Orally Bioavailable Quinoline-Indole Derivatives as Innovative Multitarget-Directed Ligands: Promotion of Cell Proliferation in the Adult Murine Hippocampus for the Treatment of Alzheimer's Disease” (J Med Chem, 2018) can be followed below.

Common to all, as to assay type: ADME, organism-based
A short description of data set [1]: MRT (0 to infinity) in Sprague-Dawley rat at 30 mg/kg, po by LC-MS/MS analysis. The settings on record: in vivo. The procedure, abridged:
(§1)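 SD rats given a single oral gavage dose of 30 mg/kg, n = 3; plasma levels by LC-MS/MS; bioavailability computed against the 5 mg/kg intravenous arm.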

Data set [2] is described as follows: MRT (0 to infinity) in Sprague-Dawley rat at 5 mg/kg, iv administered as single dose by LC-MS/MS analysis. The following applies: in vivo.
Data set [3] is described as follows: Tmax in Sprague-Dawley rat at 30 mg/kg, po by LC-MS/MS analysis. The following applies: in vivo. Summed up:
as §1

Data set [4] can be described thus: MRT (0 to t) in Sprague-Dawley rat at 5 mg/kg, iv administered as single dose by LC-MS/MS analysis. The settings on record: in vivo.
A short description of data set [5]: AUC (0 to t) in Sprague-Dawley rat at 5 mg/kg, iv administered as single dose by LC-MS/MS analysis. The settings on record: in vivo. Summed up:
(§2)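 SD rats given 5 mg/kg intravenously, n = 3; pharmacokinetic parameters derived from plasma concentrations.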

Data set [6] in a line: MRT (0 to t) in Sprague-Dawley rat at 30 mg/kg, po by LC-MS/MS analysis. The following applies: in vivo. Summed up: as §1
Data set [7] can be described thus: Oral bioavailability in Sprague-Dawley rat at 30 mg/kg by LC-MS/MS analysis. The settings on record: in vivo. Summed up:
as §1

Data set [8] is described as follows: Half life in Sprague-Dawley rat at 5 mg/kg, iv administered as single dose by LC-MS/MS analysis. The settings on record: in vivo. The procedure, abridged: as §2
A short description of data set [9]: Clearance in Sprague-Dawley rat at 5 mg/kg, iv administered as single dose by LC-MS/MS analysis. The following applies: in vivo. The procedure, abridged: as §2
The nature of data set [10]: AUC (0 to t) in Sprague-Dawley rat at 30 mg/kg, po by LC-MS/MS analysis. The following applies: in vivo.
Data set [11] can be described thus: Cmax in Sprague-Dawley rat at 30 mg/kg, po by LC-MS/MS analysis. More on the design: dose 30 mg/kg, route oral. The following applies: in vivo. Summed up: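 SD rats, single oral gavage 30 mg/kg, n = 3; plasma and brain drug levels taken 1 h after dosing, measured by LC-MS/MS.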
A short description of data set [12]: Volume of distribution at steady state in Sprague-Dawley rat at 5 mg/kg, iv administered as single dose by LC-MS/MS analysis. The following applies: in vivo, read-out: Vdss.

The term MRT inf denotes a mean duration of stay, worked out from the concentration-time curve. As usually defined, the Tmax is the time from dosing to the highest level. In general, MRT last refers to the average time that molecules of a dose stay in the body. The term AUC(0-t) denotes exposure summed from dosing to a finite time, without extrapolation to infinity. A high value points to high exposure. In general, bioavailability refers to the share of a dose that reaches the circulation, judged against a reference dose that is usually intravenous. A high value points to good availability. One may read the half-life as how long it takes for the measured level to halve. A low value points to fast loss. Broadly, the clearance is the volume of plasma or blood freed of the substance per unit of time. By Cmax is commonly meant the highest concentration seen after dosing. Take `Cl.Oc1ccc2[nH]c(-c3ccc4c(Cl)cc(Cl)c(O)c4n3)cc2c1`: the MRT inf in data set [1] was determined as 293 min; in data set [2] it was 24.6 min. Further, the time to peak (Tmax) in [3] amounted to 30 min. For the same compound, the MRT last in data set [4] was 22.8 min; in [6], 152 min. Also, the AUC(0-t) in [5] came to 2110 ng·h/mL; in data set [10], 1500 ng·h/mL. In [7], the bioavailability was determined as 14.1%. Moreover, in data set [8], the half-life is 55.8 min. This compound had a clearance in data set [9] of 39.3 mL/min/kg. In data set [11], this compound showed a Cmax of 1000 ng/mL. The Vd in data set [12] was determined as 0.954 L/kg.
